In ChEMBL document CHEMBL1123170, “Drug design via pharmacophore identification. Dopaminergic activity of 3H-benz[e]indol-8-amines and their mode of interaction with the dopamine receptor” (1986):
Active and inactive are the calls of the source. No cut-off for these calls is given here.

Columns and labels:
[1] = tested on: Rattus norvegicus; test: Contralateral turning characteristic of dopamine agonist was measured in rat at 10 Sc mg/kg dose; type: functional
In short: (§1)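 Male Sprague-Dawley rats with unilateral 6-OHDA nigrostriatal lesions, groups of 4-5, reused at least 1 week apart. Dosed po or sc as stated, placed at once in a rotometer, and rotation recorded continuously until it stopped. Readout is total contralateral turns (mean ± SEM). Doses given as base.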

[2] = tested on: Rattus norvegicus; test: Contralateral turning characteristic of dopamine agonist was measured in rat at 10 Po mg/kg dose; type: functional; in short: as §1
[3] = tested on: Mus musculus; test: Compound was tested for its ability to antagonize the catalepsy produced in mice after sc administration; type: functional
In short: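 Male Swiss albino mice (21-25 g), groups of 10-12. Reserpine 5 mg/kg ip given 17 h before sc test drug. Catalepsy checked before dosing and at 0.5, 1, 2, 3.5 and 5 h: mouse placed on a rubber stopper (5 cm diameter, 2.5 cm high) for 3 min; staying on counts as cataleptic. Quantal ED50 = dose reversing catalepsy in 50% of mice.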

[4] = tested on: Rattus norvegicus; test: Compound was evaluated for its ability to induce locomotion in rats rendered akinetic by bilateral anterolateral hyphalamic injection of 6-OHDA at 2.5 mg/kg dose after sc administration; type: functional; settings: route subcutaneous
In short: (§2)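 Male Sprague-Dawley rats with 6-OHDA lesions of the anterolateral hypothalamus on both sides; tested 4 days after lesioning. Compound given sc, then rats placed in an open field. Ambulation recorded in 2-min periods across 2 h; one score = all four limbs placed in one square. Readout is the cumulative ambulation score (mean ± SEM).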

[5] = tested on: Rattus norvegicus; test: Compound was evaluated for its ability to induce locomotion in rats rendered akinetic by bilateral anterolateral hyphalamic injection of 6-OHDA at 30 mg/kg dose after sc administration; I=Inactive; type: functional, organism-based; parameters: dose 30 mg/kg; in short: as §2
[6] = tested on: Rattus norvegicus; test: Effect of pretreatment with alpha-MPT on the rotational behavior induced by the compound (5 mg/kg, sc) in rats with 6-OHDA induced lesions (indicates that it acted directly on DA receptors); type: functional
[7] = tested on: Rattus norvegicus; test: Ability to induce locomotion in rats rendered akinetic by bilateral anterolateral hyphalamic injection of 6-OHDA at 2.5 mg/kg dose after sc administration; type: functional; settings: route subcutaneous; in short: as §2
[8] = tested on: Rattus norvegicus; test: Contralateral turning characteristic was measured in rat at 5 po mg/kg dose; type: functional
In short: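 Male Sprague-Dawley rats with unilateral 6-OHDA lesions of the nigrostriatal pathway, in groups of 4-5, were reused at intervals of at least 1 week. After dosing, each rat was placed straight into a rotometer and recorded continuously until rotation ceased. Result is total contralateral turns, mean ± SEM. Doses refer to the base.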

[9] = tested on: Rattus norvegicus; test: Compound was evaluated for its ability to induce locomotion in rats rendered akinetic by bilateral anterolateral hyphalamic injection of 6-OHDA at 10 Po mg/kg dose after sc administration; type: functional
In short: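 Male Sprague-Dawley rats with bilateral 6-OHDA lesions of the anterolateral hypothalamus were tested 4 days after lesioning, dosed, and placed in an open field. Ambulation (all four limbs placed in one square = one score) was counted over six 2-min periods within 2 h. Result is the cumulative ambulation score, mean ± SEM. Doses refer to the base.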

[10] = molecular target: Dopamine receptor (Rattus norvegicus) (UniProt P25115+P19020+P30729+P18901+P61169); test: Dopamine receptor agonistic activity measured as Contralateral turning characteristic was measured in rat at 2.5 Sc mg/kg dose; type: functional, organism-based; in short: as §1
[11] = tested on: Rattus norvegicus; test: Compound was evaluated for its ability to induce locomotion in rats rendered akinetic by bilateral anterolateral hyphalamic injection of 6-OHDA at 10 mg/kg dose after sc administration; type: functional; settings: route subcutaneous; in short: as §2

For `CN(C)C1CCc2ccc3[nH]ccc3c2C1` (stereo not given), the Activity [1] was 4540, the Activity [2] was 4947 and the ED50 [3] was 5.8 mg/kg. For the same molecule, the Ambulation score [4] was 378.
`CN(C)C1CCc2ccc3c(ccn3C)c2C1` (stereo not given) was tested, and the ED50 [3] was over 30 mg/kg and the Ambulation score [5] was “inactive”.
`CCCN(CCC)C1CCc2ccc3[nH]ccc3c2C1` (stereo not given) was tested, and the ED50 [3] was 2.3 mg/kg, the Activity [6] was 3460 and the Ambulation score [7] was 287.
`CC(C)C[C@H]1C(=O)N2CCC[C@H]2[C@]2(O)O[C@](NC(=O)[C@@H]3C=C4c5cccc6[nH]c(Br)c(c56)C[C@H]4N(C)C3)(C(C)C)C(=O)N12` [BROMOCRIPTINE] showed an ED50 [3] of 2.3 mg/kg, an Activity [8] of 1805 and an Ambulation score [9] of 112.
Molecule `CCCN(CCC)C1CCc2ccc3c(ccn3C)c2C1` (stereo not given) has an Activity [10] of under 300, an ED50 [3] of 5 mg/kg and an Ambulation score [11] of under 100.
